Measurements reported in paper PMC4213839 (Journal of Ginseng Research, 2014).

Type: in vivo, Sprague–Dawley rats
How it was run: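 Male Sprague–Dawley rats (210–240 g) were fed a control diet or control diet plus 2.5, 5 or 10% test fiber for 2 wk, then dosed orally with test material at 200 or 2,000 mg/kg (n = 5 per group). Tail-vein blood was drawn at 0–24 h. Plasma was spun at 4,000 × g and deproteinized with acetonitrile. LC-MS/MS used MRM with an amlodipine internal standard. Cmax and Tmax were read from the profiles.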

[1] = 10% NUTRIOSE in the diet, ginseng extract-treated rats

fold increase of AUC of ginsenoside Rd by NUTRIOSE [1]: 1.34 fold
fold increase of Cmax of ginsenoside Rd by NUTRIOSE [1]: 1.34 fold
time after administration at which ginsenoside Rd was detected in blood (ginsenoside Rb1-treated rats): 8 h
AUC of ginsenoside Rd, fold higher in ginseng extract-treated than in ginsenoside Rb1-treated rats (same oral dosage of ginsenoside Rb1 and ginseng extract): 13.5 fold
Compound: CC(C)=CCC[C@](C)(O[C@@H]1O[C@H](CO)[C@@H](O)[C@H](O)[C@H]1O)[C@H]1CC[C@]2(C)[C@@H]1[C@H](O)C[C@@H]1[C@@]3(C)CC[C@H](O[C@@H]4O[C@H](CO)[C@@H](O)[C@H](O)[C@H]4O[C@@H]4O[C@H](CO)[C@@H](O)[C@H](O)[C@H]4O)C(C)(C)[C@@H]3CC[C@]12C [ginsenoside Rd]
